Active and inactive are the calls of the source. The calls are words filed in the database; no cut-off is given here.
Key:
[1] = target: T1, Bone morphogenetic protein 4 (Homo sapiens, UniProt P12644); assay: Binding affinity to human recombinant BMP4 by surface plasmon resonance assay
T1 sequence (P12644 whole entry): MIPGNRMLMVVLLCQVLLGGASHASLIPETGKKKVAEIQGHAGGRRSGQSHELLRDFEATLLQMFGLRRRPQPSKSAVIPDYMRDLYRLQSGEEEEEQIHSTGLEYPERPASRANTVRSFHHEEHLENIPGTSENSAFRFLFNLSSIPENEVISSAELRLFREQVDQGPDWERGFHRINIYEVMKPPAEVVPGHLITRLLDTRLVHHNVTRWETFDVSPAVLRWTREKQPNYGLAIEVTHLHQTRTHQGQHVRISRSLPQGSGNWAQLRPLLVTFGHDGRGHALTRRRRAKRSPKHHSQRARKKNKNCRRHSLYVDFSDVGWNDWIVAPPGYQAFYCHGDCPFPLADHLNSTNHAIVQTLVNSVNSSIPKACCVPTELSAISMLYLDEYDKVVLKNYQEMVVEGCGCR
How it was run: (§1)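 Biotinylated low-molecular-weight heparin was captured on a neutravidin surface. Protein at varying concentrations was mixed with a hexasaccharide dilution series and injected. Free protein was read from a quadratic slope-vs-concentration standard curve. KD = [P_free][H_total]/[P_bound], averaged over three hexasaccharide concentrations.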

C-X-C motif chemokine 2 = target: T2, C-X-C motif chemokine 2 (Homo sapiens, UniProt P19875); assay: Binding affinity to human recombinant CXCL2 by surface plasmon resonance assay; how it was run: as §1
T2 sequence (P19875 whole entry): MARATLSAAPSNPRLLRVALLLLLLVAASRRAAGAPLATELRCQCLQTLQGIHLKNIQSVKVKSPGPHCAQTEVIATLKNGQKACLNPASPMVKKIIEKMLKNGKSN

[2] = target: T3, Bone morphogenetic protein 2 (Homo sapiens, UniProt P12643); assay: Binding affinity to human recombinant BMP2 by surface plasmon resonance assay; how it was run: as §1
T3 sequence (P12643 whole entry): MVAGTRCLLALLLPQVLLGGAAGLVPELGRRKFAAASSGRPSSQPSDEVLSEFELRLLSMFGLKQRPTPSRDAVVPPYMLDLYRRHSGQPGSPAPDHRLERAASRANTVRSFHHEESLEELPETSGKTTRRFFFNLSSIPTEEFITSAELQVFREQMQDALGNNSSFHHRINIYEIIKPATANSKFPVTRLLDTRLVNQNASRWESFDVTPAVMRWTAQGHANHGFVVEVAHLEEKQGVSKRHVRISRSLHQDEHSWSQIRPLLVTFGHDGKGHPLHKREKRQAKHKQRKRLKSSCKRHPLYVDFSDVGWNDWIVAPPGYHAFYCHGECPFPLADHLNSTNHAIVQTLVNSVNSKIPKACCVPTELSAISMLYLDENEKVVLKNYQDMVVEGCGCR

[3] = target: Fibroblast growth factor 2 (Homo sapiens, UniProt P09038); assay: Binding affinity to human recombinant FGF2 at 780 uM by STD-NMR analysis
[4] = target: T4, Vascular endothelial growth factor A, long form (Homo sapiens, UniProt P15692); assay: Binding affinity to human recombinant VEGF165 by surface plasmon resonance assay; how it was run: as §1
T4 sequence (P15692 whole entry): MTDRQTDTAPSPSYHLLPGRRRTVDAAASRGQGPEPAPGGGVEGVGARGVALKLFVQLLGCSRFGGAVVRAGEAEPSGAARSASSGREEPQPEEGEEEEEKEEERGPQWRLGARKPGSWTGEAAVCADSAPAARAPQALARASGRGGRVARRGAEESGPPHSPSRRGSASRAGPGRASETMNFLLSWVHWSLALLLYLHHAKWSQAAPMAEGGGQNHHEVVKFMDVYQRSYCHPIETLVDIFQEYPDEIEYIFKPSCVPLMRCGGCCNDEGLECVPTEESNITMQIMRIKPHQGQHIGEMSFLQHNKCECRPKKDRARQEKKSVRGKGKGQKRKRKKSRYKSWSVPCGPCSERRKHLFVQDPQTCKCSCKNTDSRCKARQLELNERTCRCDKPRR

[5] = target: T5, P-selectin/P-selectin glycoprotein ligand 1 (Homo sapiens, UniProt P16109+Q14242); assay: Inhibition of PSEL/PSGL1 (unknown origin) interaction; format: protein assay
T5 sequence (Q14242 whole entry): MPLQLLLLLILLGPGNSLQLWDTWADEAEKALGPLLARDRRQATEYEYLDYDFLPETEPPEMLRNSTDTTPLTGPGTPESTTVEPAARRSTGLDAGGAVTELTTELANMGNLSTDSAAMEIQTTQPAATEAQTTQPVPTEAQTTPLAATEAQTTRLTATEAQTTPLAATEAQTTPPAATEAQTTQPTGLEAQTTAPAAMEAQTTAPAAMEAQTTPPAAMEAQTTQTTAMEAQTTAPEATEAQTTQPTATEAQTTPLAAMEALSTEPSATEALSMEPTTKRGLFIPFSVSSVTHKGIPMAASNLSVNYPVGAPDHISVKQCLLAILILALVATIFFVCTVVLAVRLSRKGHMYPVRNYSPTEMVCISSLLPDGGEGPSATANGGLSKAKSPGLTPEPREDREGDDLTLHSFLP
T5 sequence (P16109 whole entry): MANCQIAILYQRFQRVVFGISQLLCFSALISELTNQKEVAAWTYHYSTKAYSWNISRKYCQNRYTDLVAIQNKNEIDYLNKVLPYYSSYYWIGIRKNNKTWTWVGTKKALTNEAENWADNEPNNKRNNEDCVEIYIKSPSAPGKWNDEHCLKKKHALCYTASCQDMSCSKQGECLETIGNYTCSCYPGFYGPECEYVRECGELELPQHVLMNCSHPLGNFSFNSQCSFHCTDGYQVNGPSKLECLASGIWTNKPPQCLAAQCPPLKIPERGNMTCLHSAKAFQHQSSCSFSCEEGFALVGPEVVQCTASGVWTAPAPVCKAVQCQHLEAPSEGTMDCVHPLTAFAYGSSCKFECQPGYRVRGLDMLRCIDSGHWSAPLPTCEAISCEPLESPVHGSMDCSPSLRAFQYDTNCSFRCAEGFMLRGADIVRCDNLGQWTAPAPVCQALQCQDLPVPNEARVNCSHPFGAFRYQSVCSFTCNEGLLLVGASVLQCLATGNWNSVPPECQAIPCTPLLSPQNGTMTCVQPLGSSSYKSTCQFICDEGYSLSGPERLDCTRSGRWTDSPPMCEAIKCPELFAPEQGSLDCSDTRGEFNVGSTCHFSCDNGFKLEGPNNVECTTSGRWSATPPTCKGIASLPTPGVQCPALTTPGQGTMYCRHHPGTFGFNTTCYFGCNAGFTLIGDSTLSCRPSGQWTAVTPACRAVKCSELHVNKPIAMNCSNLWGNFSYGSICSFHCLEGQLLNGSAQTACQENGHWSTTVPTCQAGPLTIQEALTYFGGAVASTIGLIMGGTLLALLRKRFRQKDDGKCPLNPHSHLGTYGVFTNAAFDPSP
How it was run: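 Hexasaccharide dilution series mixed with 50 nM PSEL and passed over a PSGL1-Fc-coated SPR surface. Equilibrium response was measured. IC50 came from nonlinear regression of response vs concentration, and Ki from the Cheng–Prusoff equation.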

Sonic hedgehog protein = Sonic hedgehog protein (Homo sapiens, UniProt Q15465); assay: Binding affinity to human recombinant Shh by surface plasmon resonance assay; how it was run: as §1
[6] = target: Bone morphogenetic protein 6 (Homo sapiens, UniProt P22004); assay: Binding affinity to human recombinant BMP6 by surface plasmon resonance assay; how it was run: as §1
Bone morphogenetic protein 6, sequence (P22004 375-513 limits assumed): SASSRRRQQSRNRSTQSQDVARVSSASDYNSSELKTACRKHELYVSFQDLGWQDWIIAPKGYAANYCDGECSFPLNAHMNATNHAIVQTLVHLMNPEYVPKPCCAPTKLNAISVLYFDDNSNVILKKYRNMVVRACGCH

Fibroblast growth factor 2, sequence (P09038 143-288 limits assumed): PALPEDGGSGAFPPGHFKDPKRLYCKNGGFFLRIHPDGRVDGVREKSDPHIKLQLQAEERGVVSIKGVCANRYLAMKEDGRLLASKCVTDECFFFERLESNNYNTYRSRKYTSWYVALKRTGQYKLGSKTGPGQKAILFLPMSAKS
Sonic hedgehog protein, sequence (Q15465 24-197 limits assumed): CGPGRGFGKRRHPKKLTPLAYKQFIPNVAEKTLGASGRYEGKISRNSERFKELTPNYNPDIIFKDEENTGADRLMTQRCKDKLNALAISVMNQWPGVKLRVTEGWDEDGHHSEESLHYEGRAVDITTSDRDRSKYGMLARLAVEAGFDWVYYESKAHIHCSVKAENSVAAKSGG

Kd [1]	Kd (C-X-C motif chemokine 2)	Kd [2]	Activity [3]	Kd [4]	Ki [5]	Kd (Sonic hedgehog protein)	Kd [6]	SMILES
250000 µM	250000 µM	24 µM	Active	66 µM	250 µM	27 µM	250000 µM	CCCCCO[C@H]1O[C@H](COS(=O)(=O)O)[C@@H](O[C@@H]2O[C@@H](C(=O)O)[C@@H](O[C@H]3O[C@H](COS(=O)(=O)O)[C@@H](O[C@@H]4O[C@@H](C(=O)O)[C@@H](O[C@H]5O[C@H](COS(=O)(=O)O)[C@@H](O[C@@H]6O[C@@H](C(=O)O)[C@@H](O)[C@H](O)[C@H]6OS(=O)(=O)O)[C@H](O)[C@H]5NC(C)=O)[C@H](O)[C@H]4OS(=O)(=O)O)[C@H](O)[C@H]3NC(C)=O)[C@H](O)[C@H]2OS(=O)(=O)O)[C@H](O)[C@H]1NC(C)=O
250000 µM	250000 µM	46 µM	Active	86 µM	358 µM	122 µM	250000 µM	NCCCCCO[C@H]1O[C@H](CO)[C@@H](O[C@@H]2O[C@@H](C(=O)O)[C@@H](O[C@H]3O[C@H](CO)[C@@H](O[C@@H]4O[C@@H](C(=O)O)[C@@H](O[C@H]5O[C@H](CO)[C@@H](O[C@@H]6O[C@@H](C(=O)O)[C@@H](O)[C@H](O)[C@H]6OS(=O)(=O)O)[C@H](O)[C@H]5NS(=O)(=O)O)[C@H](O)[C@H]4OS(=O)(=O)O)[C@H](O)[C@H]3NS(=O)(=O)O)[C@H](O)[C@H]2OS(=O)(=O)O)[C@H](O)[C@H]1NS(=O)(=O)O
250000 µM	250000 µM	34 µM	Active	14 µM	96 µM	23 µM	9 µM	CCCCCO[C@H]1O[C@H](COS(=O)(=O)O)[C@@H](O[C@@H]2O[C@@H](C(=O)O)[C@@H](O[C@H]3O[C@H](COS(=O)(=O)O)[C@@H](O[C@@H]4O[C@@H](C(=O)O)[C@@H](O[C@H]5O[C@H](COS(=O)(=O)O)[C@@H](O[C@@H]6O[C@@H](C(=O)O)[C@@H](O)[C@H](O)[C@H]6OS(=O)(=O)O)[C@H](O)[C@H]5NC(C)=O)[C@H](O)[C@H]4OS(=O)(=O)O)[C@H](O)[C@H]3NS(=O)(=O)O)[C@H](O)[C@H]2O)[C@H](O)[C@H]1NC(C)=O

Source: ChEMBL document CHEMBL3286317, “Synthesis and biological evaluation of a unique heparin mimetic hexasaccharide for structure-activity relationship studies” (J Med Chem, 2014)
